Calls of active or inactive are those of the source. No cut-off for these calls is given here.
Tests used:
HCC827 [1] = assay: Down regulation of SLC30A7 expression in human HCC827 cells at 100 nM measured after 16 hrs by LC-MS analysis; format: functional, cell-based
In short: (§1)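 HCC-827 cells serum-starved 8 h, then treated at 100 nM for 16 h. Collected for label-free quantitative LC–MS proteomics; LFQ intensity compared between treated and control groups; three independent experiments.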

[2] = tested on: Protein cereblon/Epidermal growth factor receptor (Homo sapiens), P00533+Q96SW2 [L858R]; assay: Protac activity at CRBN/EGFR L858R mutant in human H3255 cells assessed as induction of EGFR degradation at 10 uM treated 8 hrs post serum starvation measured after 16 hrs by Western blot analysis; format: cell-based
In short: (§2)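 Cultured to 80% confluence in RPMI/1640 with 20% FBS at 37 °C and 5% CO2, then switched to serum-free medium for 8 h. Degraders were added over a concentration range up to 10 μM for 16 h, with gefitinib at 1 μM as reference. Lysates in Laemmli buffer were immunoblotted for EGFR, p-EGFR and p-AKT. DC50 came from band quantification by nonlinear regression (variable slope).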

[3] = tested on: Protein cereblon/Epidermal growth factor receptor (Homo sapiens), P00533+Q96SW2 [UNDEFINED MUTATION]; assay: Protac activity at CRBN/EGFR exon 19 deletion mutant in human HCC827 cells assessed as induction of EGFR degradation at up to 1 uM treated 8 hrs post serum starvation measured after 16 hrs by Western blot analysis; format: cell-based
Protein cereblon/Epidermal growth factor receptor (Homo sapiens), P00533+Q96SW2 [UNDEFINED MUTATION], sequence (P00533 whole entry, looked up, stated change not applied): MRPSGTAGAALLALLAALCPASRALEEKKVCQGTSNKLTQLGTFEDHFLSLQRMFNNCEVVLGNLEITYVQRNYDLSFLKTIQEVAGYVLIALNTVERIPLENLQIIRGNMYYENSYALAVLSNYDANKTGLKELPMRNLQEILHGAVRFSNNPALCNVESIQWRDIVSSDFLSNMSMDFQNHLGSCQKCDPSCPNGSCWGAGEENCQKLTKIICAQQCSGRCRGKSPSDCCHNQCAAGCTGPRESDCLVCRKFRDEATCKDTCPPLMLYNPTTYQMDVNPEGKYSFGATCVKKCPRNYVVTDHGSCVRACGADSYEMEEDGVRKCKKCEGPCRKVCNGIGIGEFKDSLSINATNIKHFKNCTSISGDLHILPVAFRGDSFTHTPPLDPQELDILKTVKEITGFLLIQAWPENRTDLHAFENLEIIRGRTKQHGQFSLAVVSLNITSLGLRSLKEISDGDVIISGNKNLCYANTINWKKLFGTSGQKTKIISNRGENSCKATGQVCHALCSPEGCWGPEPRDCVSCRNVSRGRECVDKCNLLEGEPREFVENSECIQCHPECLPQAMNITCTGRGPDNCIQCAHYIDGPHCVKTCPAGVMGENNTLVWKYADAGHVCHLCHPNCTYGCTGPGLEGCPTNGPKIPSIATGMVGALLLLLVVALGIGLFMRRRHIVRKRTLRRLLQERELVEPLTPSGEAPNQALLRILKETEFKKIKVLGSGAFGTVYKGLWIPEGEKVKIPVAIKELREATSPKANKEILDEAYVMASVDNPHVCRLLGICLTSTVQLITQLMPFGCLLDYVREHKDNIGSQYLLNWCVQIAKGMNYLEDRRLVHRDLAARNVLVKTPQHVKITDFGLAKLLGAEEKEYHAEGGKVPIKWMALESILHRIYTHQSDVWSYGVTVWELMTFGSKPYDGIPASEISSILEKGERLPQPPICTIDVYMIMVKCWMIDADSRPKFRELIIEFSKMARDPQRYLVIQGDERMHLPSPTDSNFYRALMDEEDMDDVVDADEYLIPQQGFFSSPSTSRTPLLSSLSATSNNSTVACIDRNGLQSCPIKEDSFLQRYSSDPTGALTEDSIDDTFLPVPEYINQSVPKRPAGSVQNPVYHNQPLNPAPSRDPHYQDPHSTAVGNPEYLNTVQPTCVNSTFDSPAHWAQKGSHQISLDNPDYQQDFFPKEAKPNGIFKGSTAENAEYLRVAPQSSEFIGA
Protein cereblon/Epidermal growth factor receptor (Homo sapiens), P00533+Q96SW2 [UNDEFINED MUTATION], sequence (Q96SW2 whole entry, looked up, stated change not applied): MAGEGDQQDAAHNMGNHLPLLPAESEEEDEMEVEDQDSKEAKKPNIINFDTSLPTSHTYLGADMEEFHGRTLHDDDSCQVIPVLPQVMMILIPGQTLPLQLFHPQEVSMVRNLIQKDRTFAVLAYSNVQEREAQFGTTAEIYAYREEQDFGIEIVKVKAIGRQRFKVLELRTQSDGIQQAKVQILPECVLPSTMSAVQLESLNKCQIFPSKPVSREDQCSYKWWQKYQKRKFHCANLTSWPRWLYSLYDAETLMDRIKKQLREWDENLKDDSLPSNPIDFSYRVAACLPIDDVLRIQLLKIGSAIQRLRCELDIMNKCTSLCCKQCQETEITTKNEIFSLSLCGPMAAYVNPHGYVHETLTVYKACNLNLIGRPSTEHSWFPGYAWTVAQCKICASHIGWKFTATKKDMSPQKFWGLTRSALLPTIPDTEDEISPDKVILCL

[4] = tested on: Protein cereblon/Epidermal growth factor receptor (Homo sapiens), P00533+Q96SW2 [UNDEFINED MUTATION]; assay: Protac activity at CRBN/EGFR exon 19 deletion mutant in human HCC827 cells assessed as time required to induce 50% EGFR degradation at 100 nM treated 8 hrs post serum starvation by Western blot analysis; format: cell-based
In short: (§3)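 After 8 h serum starvation, cells got 100 nM degrader and were collected at serial time points for Western blot of EGFR and downstream signaling.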

[5] = tested on: Protein cereblon/Epidermal growth factor receptor (Homo sapiens), P00533+Q96SW2 [UNDEFINED MUTATION]; assay: Protac activity at CRBN/EGFR exon 19 deletion mutant in human HCC827 cells assessed as induction of EGFR degradation at 100 nM treated 8 hrs post serum starvation measured after 12 hrs by Western blot analysis relative to control; format: cell-based; in short: as §3
[6] = tested on: Protein cereblon/Epidermal growth factor receptor (Homo sapiens), P00533+Q96SW2 [L858R]; assay: Reversible protac activity at CRBN/EGFR L858R mutant in human H3255 cells assessed as recovery of EGFR phosphorylation at 100 nM preincubated for 12 hrs followed by compound washout and measured up to 48 hrs by Western blot analysis; format: cell-based
In short: (§4)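 Cells were serum-starved 8 h, then given degrader for 12 h. They were washed three times with PBS and harvested at the indicated time points after washout. EGFR, p-EGFR and p-AKT were read by Western blot.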

[7] = tested on: Protein cereblon/Epidermal growth factor receptor (Homo sapiens), P00533+Q96SW2 [L858R]; assay: Protac activity at CRBN/EGFR L858R mutant in human H3255 cells assessed as induction of EGFR degradation at 100 nM measured after 8 hrs in presence of negative control MS154N by Western blot analysis; format: cell-based
[8] = tested on: Protein cereblon/Epidermal growth factor receptor (Homo sapiens), P00533+Q96SW2 [L858R]; assay: Protac activity at CRBN/EGFR L858R mutant in human H3255 cells assessed as reduction in AKT phosphorylation up to 10 uM treated 8 hrs post serum starvation measured after 16 hrs by Western blot analysis; format: cell-based; in short: as §2
HCC827 [9] = assay: Up regulation of HMGCS1 expression in human HCC827 cells at 100 nM measured after 16 hrs by LC-MS analysis; format: functional, cell-based; in short: as §1
[10] = tested on: Protein cereblon/Epidermal growth factor receptor (Homo sapiens), P00533+Q96SW2 [UNDEFINED MUTATION]; assay: Reversible protac activity at CRBN/EGFR exon 19 deletion mutant in human HCC827 cells assessed as recovery of EGFR phosphorylation at 100 nM preincubated for 12 hrs followed by compound washout and measured after 24 hrs by Western blot analysis; format: cell-based; in short: as §4
[11] = tested on: Protein cereblon/Epidermal growth factor receptor (Homo sapiens), P00533+Q96SW2 [L858R]; assay: Protac activity at CRBN/EGFR L858R mutant in human H3255 cells assessed as induction of EGFR degradation at 100 nM measured after 8 hrs in presence of neddylation inhibitor MLN4924 by Western blot analysis; format: cell-based

With COc1cc2ncnc(Nc3ccc(F)c(Cl)c3)c2cc1OCCCN1CCN(CCC(=O)NCCCCCCCCOc2cccc3c2C(=O)N(C2CCC(=O)NC2=O)C3=O)CC1 (stereo unspecified) the Activity (HCC827 [1]) was “Active”, the Activity [2] was “Active” and the Activity [3] was “Active”. The T1/2 [4] was 3.5 h, the Activity [5] was 100% and the Activity [6] was “Active”. The Activity [7] was “inactive”, the Activity [8] was “Active” and the Activity (HCC827 [9]) was “Active”. The Activity [10] was “Active” and the Activity [11] was “inactive”.
